Measurements taken from ChEMBL document CHEMBL4196022, “Alkynyl-containing phenylthiazoles: Systemically active antibacterial agents effective against methicillin-resistant Staphylococcus aureus (MRSA)” (Eur J Med Chem, 2018).
Converted amounts (≈) assume the structure as drawn. The source made the active and inactive calls. The rule behind the calls is not given here.

Experiments:
Staphylococcus aureus [1] = assay: Antibacterial activity against methicillin-resistant Staphylococcus aureus NRS107 after 20 hrs by broth microdilution assay; format: functional; settings: NRS107, 20 h
Outline: (§1)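 Broth microdilution per CLSI in cation-adjusted Mueller Hinton broth. Compounds serially diluted, in triplicate. Incubation at 37 °C for at least 20 hours. MIC taken as the lowest concentration with no visible bacterial growth.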

Staphylococcus aureus [2] = assay: Bactericidal activity against methicillin-resistant Staphylococcus aureus USA300 up to 18 hrs by broth microdilution assay; format: functional; settings: USA300, 18 h, read-out: MBC99.9
Staphylococcus aureus [3] = assay: Antibacterial activity against methicillin-resistant Staphylococcus aureus NRS119 after 20 hrs by broth microdilution assay; format: functional; settings: NRS119, 20 h; outline: as §1
Staphylococcus aureus [4] = assay: Bactericidal activity against methicillin-resistant Staphylococcus aureus NRS119 up to 18 hrs by broth microdilution assay; format: functional; settings: NRS119, 18 h, read-out: MBC99.9
Staphylococcus aureus [5] = assay: Antibacterial activity against methicillin-resistant Staphylococcus aureus NRS123 (USA400) after 20 hrs by broth microdilution assay; format: functional; outline: as §1
Staphylococcus aureus [6] = assay: Bactericidal activity against methicillin resistant Staphylococcus aureus NRS123 (USA400) up to 18 hrs by broth microdilution assay; format: functional; settings: read-out: MBC99.9
Staphylococcus aureus [7] = assay: Antibacterial activity against vancomycin-resistant Staphylococcus aureus VRS10 after 20 hrs by broth microdilution assay; format: functional; settings: VRS10, 20 h; outline: as §1
Staphylococcus aureus [8] = assay: Bactericidal activity against methicillin resistant vancomycin-resistant Staphylococcus aureus VRS10 up to 18 hrs by broth microdilution assay; format: functional; settings: VRS10, 18 h, read-out: MBC99.9
Staphylococcus aureus [9] = assay: Antibacterial activity against vancomycin-resistant Staphylococcus aureus VRS11a after 20 hrs by broth microdilution assay; format: functional; outline: as §1
Staphylococcus aureus [10] = assay: Bactericidal activity against methicillin resistant vancomycin-resistant Staphylococcus aureus VRS11a up to 18 hrs by broth microdilution assay; format: functional; settings: read-out: MBC99.9
Staphylococcus aureus [11] = assay: Antibacterial activity against vancomycin-resistant Staphylococcus aureus VRS12 after 20 hrs by broth microdilution assay; format: functional; settings: VRS12, 20 h; outline: as §1
Staphylococcus aureus [12] = assay: Bactericidal activity against methicillin resistant vancomycin-resistant Staphylococcus aureus VRS12 up to 18 hrs by broth microdilution assay; format: functional; settings: VRS12, 18 h, read-out: MBC99.9
Outline: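 MBC set up from the MIC plates. Aliquots from wells with no growth spotted onto tryptic soy agar and incubated at 37 °C for at least 18 hours. MBC taken as the lowest concentration giving 99.9% inhibition of bacterial growth.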

Staphylococcus aureus [13] = assay: Potency index, ratio of vancomycin MIC to compound MIC for antibacterial activity against vancomycin-resistant Staphylococcus aureus VRS10; format: functional
Staphylococcus aureus [14] = assay: Potency index, ratio of vancomycin MIC to compound MIC for antibacterial activity against vancomycin-resistant Staphylococcus aureus VRS11a; format: functional
Staphylococcus aureus [15] = assay: Potency index, ratio of vancomycin MIC to compound MIC for antibacterial activity against vancomycin-resistant Staphylococcus aureus VRS12; format: functional
Staphylococcus aureus [16] = assay: Ratio of MBC to MIC for methicillin-resistant Staphylococcus aureus USA300; format: functional
Outline: (§2)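 MBC/MIC ratio. […] MBC by plating no-growth wells onto tryptic soy agar at 37 °C for at least 18 h; taken as the concentration giving 99.9% growth inhibition.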

Staphylococcus aureus [17] = assay: Ratio of MBC to MIC for methicillin-resistant Staphylococcus aureus NRS107; format: functional; outline: as §2
Staphylococcus aureus [18] = assay: Ratio of MBC to MIC for methicillin-resistant Staphylococcus aureus NRS119; format: functional; outline: as §2
Staphylococcus aureus [19] = assay: Ratio of MBC to MIC for methicillin-resistant Staphylococcus aureus NRS123 (USA400); format: functional; outline: as §2
Staphylococcus aureus [20] = assay: Ratio of MBC to MIC for vancomycin-resistant Staphylococcus aureus VRS10; format: functional; outline: as §2
Staphylococcus aureus [21] = assay: Ratio of MBC to MIC for vancomycin-resistant Staphylococcus aureus VRS11a; format: functional; outline: as §2
Staphylococcus aureus [22] = assay: Ratio of MBC to MIC for vancomycin-resistant Staphylococcus aureus VRS12; format: functional; outline: as §2
Staphylococcus aureus [23] = assay: Bactericidal activity against methicillin-resistant Staphylococcus aureus NRS123 (USA400) at 4 times MIC after 24 hrs by time kill assay; format: functional, organism-based
J774 = assay: Cytotoxicity against mouse J774 cells assessed as reduction in cell viability up to 16 ug/ml after 24 hrs by MTS assay; format: cell-based; settings: j774, 24 h
Outline: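 J774 murine macrophages were grown in DMEM with 10% FBS at 37 °C, 5% CO2. Compounds were tested at 8, 16 and 32 μg/mL in triplicate for 24 h, with a DMSO-matched control. MTS was added for 4 h and absorbance read at 490 nm. Viability is given as % of DMSO control (mean ± SD); Student t-test with Holm-Sidak test.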

Staphylococcus aureus [24] = assay: Antibacterial activity against methicillin-resistant Staphylococcus aureus NRS123 (USA400) infected in mouse J774 cells at 16 ug/ml after 24 hrs; format: functional, organism-based
Outline: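 J774 macrophages grown in DMEM with 10% FBS at 37 °C, 5% CO2. Infected with USA400 at MOI ~100:1 for 1 h, then washed with gentamicin 50 μg/mL. Treated in triplicate wells for 24 h, washed with gentamicin again and lysed with 0.1% Triton X-100. Lysate plated on tryptic soy agar for 18–22 h; CFU/mL counted.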

HRT-18 cell line = assay: Cytotoxicity against human HRT18 cells assessed as reduction in cell viability up to 32 ug/ml after 2 hrs by MTS assay; format: cell-based; settings: hrt-18, 2 h
[25] = Selectivity index, ratio of toxic concentration for human HRT18 cells to MIC for methicillin-resistant Staphylococcus aureus; format: toxicity; settings: read-out: Selectivity Index
Staphylococcus aureus [26] = assay: Antibacterial activity against methicillin-resistant Staphylococcus aureus USA300 infected in Caenorhabditis elegans AU37 assessed as reduction in bacterial burden at 20 ug/ml after 18 hrs relative to control; format: functional; parameters: scale not given: the % may be the effect or the level left
Outline: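 L4-stage C. elegans AU37 infected on USA300 lawns for 6 h and washed with M9 buffer. 25–30 worms per well exposed to 20 μg/mL for 18 h, in triplicate. Worms then lysed and plated on TSA with 5 μg/mL nalidixic acid for 17 h at 37 °C. CFU per worm expressed as % reduction versus PBS.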

Staphylococcus aureus [27] = assay: Antibacterial activity against methicillin-resistant Staphylococcus aureus USA300 in Balb/c mouse skin infection model assessed as reduction in bacterial burden in wounded skin area at 2% administered topically twice daily for 5 consecutive days measured 12 hrs post last dose relative to control; format: functional; parameters: scale not given: the % may be the effect or the level left
Outline: (§3)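 Female Balb/c mice, 8 weeks old, n=5 per group. Intradermal injection of 40 μL of 1.32×10^9 CFU/mL USA300; a wound formed by ~66 h. Treated topically with a 2% suspension in petroleum jelly twice daily for 5 days; the vehicle group served as control. Wounds excised 12 h after the last dose, homogenized in PBS and plated on mannitol salt agar; sites also observed for redness and swelling.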

Staphylococcus aureus [28] = assay: Bactericidal activity against methicillin-resistant Staphylococcus aureus USA300 at 4 times MIC after 24 hrs by time kill assay; format: functional, organism-based
Mus musculus [29] = assay: Induction of inflammation in Balb/c mouse infected with methicillin-resistant Staphylococcus aureus USA300 assessed as redness around wounded skin area at 2% administered topically twice daily for 5 consecutive days measured 12 hrs post last dose relative to control; format: organism-based; settings: in vivo, topical_or_ocular; outline: as §3
Mus musculus [30] = assay: Induction of inflammation in Balb/c mouse infected with methicillin-resistant Staphylococcus aureus USA300 assessed as swelling around wounded skin area at 2% administered topically twice daily for 5 consecutive days measured 12 hrs post last dose; format: organism-based; settings: in vivo, topical_or_ocular; outline: as §3
Mus musculus [31] = assay: Toxicity in wounded skin area of Balb/c mouse infected with methicillin-resistant Staphylococcus aureus USA300 at 2% administered topically twice daily for 5 consecutive days measured 12 hrs post last dose; format: organism-based; settings: in vivo, topical_or_ocular; outline: as §3
Staphylococcus aureus [32] = assay: Antibacterial activity against methicillin-resistant Staphylococcus aureus USA300 after 20 hrs by broth microdilution assay; format: functional; settings: USA300, 20 h; outline: as §1
Staphylococcus aureus [33] = assay: Bactericidal activity against methicillin-resistant Staphylococcus aureus NRS107 up to 18 hrs by broth microdilution assay; format: functional; settings: NRS107, 18 h, read-out: MBC99.9

SMILES | MIC (Staphylococcus aureus [1]) | MBC (Staphylococcus aureus [2]) | MIC (Staphylococcus aureus [3]) | MBC (Staphylococcus aureus [4]) | MIC (Staphylococcus aureus [7]) | MBC (Staphylococcus aureus [8]) | MIC (Staphylococcus aureus [9]) | MIC (Staphylococcus aureus [11]) | MBC (Staphylococcus aureus [12]) | Ratio (Staphylococcus aureus [13]) | Ratio (Staphylococcus aureus [14]) | Ratio (Staphylococcus aureus [15]) | Ratio (Staphylococcus aureus [17]) | Ratio (Staphylococcus aureus [18]) | Ratio (Staphylococcus aureus [20]) | Ratio (Staphylococcus aureus [21]) | Ratio (Staphylococcus aureus [22]) | Activity (Staphylococcus aureus [23]) | Activity (J774) | Activity (Staphylococcus aureus [24]) | also measured
CCCCCC#Cc1ccc(-c2nc(C)c(/C(C)=N/NC(=N)N)s2)cc1 | 2 µg/mL (≈ 5.44 µM) | 4 µg/mL (≈ 10.9 µM) | 2 µg/mL (≈ 5.44 µM) | 2 µg/mL (≈ 5.44 µM) | 2 µg/mL (≈ 5.44 µM) | 2 µg/mL (≈ 5.44 µM) | 1 µg/mL (≈ 2.72 µM) | 2 µg/mL (≈ 5.44 µM) | 2 µg/mL (≈ 5.44 µM) | >100 | >100 | 8 | <=3 | <=3 | <=3 | <=3 | <=3 | Active | Non-Toxic | Active | MIC (Staphylococcus aureus [5]): 2 µg/mL (≈ 5.44 µM); MBC (Staphylococcus aureus [6]): 2 µg/mL (≈ 5.44 µM); MBC (Staphylococcus aureus [10]): 2 µg/mL (≈ 5.44 µM); Ratio (Staphylococcus aureus [16]): <=3; Ratio (Staphylococcus aureus [19]): <=3; Activity (HRT-18 cell line): Non-Toxic; selectivity ratio [25]: 7 to 31; Activity (Staphylococcus aureus [26]): 90%; Activity (Staphylococcus aureus [27]): 71%; Activity (Staphylococcus aureus [28]): Active; Activity (Mus musculus [29]): Non-Toxic; Activity (Mus musculus [30]): Non-Toxic; Activity (Mus musculus [31]): Non-Toxic
CCCC#Cc1ccc(-c2nc(C)c(/C(C)=N/NC(=N)N)s2)cc1 | 1 µg/mL (≈ 2.95 µM) | 8 µg/mL (≈ 23.6 µM) | 1 µg/mL (≈ 2.95 µM) | 1 µg/mL (≈ 2.95 µM) | 1 µg/mL (≈ 2.95 µM) | 2 µg/mL (≈ 5.89 µM) | ≤ 0.5 µg/mL | 1 µg/mL (≈ 2.95 µM) | 1 µg/mL (≈ 2.95 µM) | >100 | >100 | 16 | <=3 | <=3 | <=3 | <=3 | <=3 | Active | Non-Toxic | Active | MIC (Staphylococcus aureus [32]): 1 µg/mL (≈ 2.95 µM); MBC (Staphylococcus aureus [33]): 1 µg/mL (≈ 2.95 µM); Ratio (Staphylococcus aureus [16]; read-out: Ratio): 8; Activity (HRT-18 cell line): Non-Toxic; selectivity ratio [25]: 7 to 31; Activity (Staphylococcus aureus [28]): Active
